Measurements collected from several papers.
Lines come from different studies, so protocols differ.
Target: Aurora kinase A (AURKA, Homo sapiens, UniProt O14965)
Sequence (O14965 1-403, as in one of the studies): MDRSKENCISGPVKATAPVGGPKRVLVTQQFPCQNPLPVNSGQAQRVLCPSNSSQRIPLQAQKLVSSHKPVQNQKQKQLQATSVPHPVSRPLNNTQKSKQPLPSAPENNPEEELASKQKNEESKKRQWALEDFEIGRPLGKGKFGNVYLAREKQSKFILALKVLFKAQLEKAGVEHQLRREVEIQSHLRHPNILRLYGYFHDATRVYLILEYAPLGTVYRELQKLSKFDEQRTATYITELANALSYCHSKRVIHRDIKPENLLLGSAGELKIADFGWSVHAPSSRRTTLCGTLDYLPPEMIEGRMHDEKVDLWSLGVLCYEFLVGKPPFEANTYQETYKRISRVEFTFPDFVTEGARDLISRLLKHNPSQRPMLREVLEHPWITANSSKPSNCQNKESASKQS

Compound	observed	action	technique	cells	tested at	measurement	result
O=C(Nc1cnn(-c2csc(C(=O)NC3COC3)c2)c1)Nc1ccccc1Cl	enzyme activity	inhibitor			5 µM	remaining activity	105%
Cc1ccc(C(=O)NCc2ccsc2)cc1C#Cc1cn(C(C)C)c2ncnc(N)c12	enzyme activity	inhibitor			1 µM	activity vs control	50%
CCN(CC)CCNC(=O)c1c(C)[nH]c(/C=C2\C(=O)Nc3ccc(F)cc32)c1C	enzyme activity	inhibitor			10 µM	inhibition	84%
CN1CC(Oc2cnc(C#N)cc2-c2ccn3nc(NC(=O)C4CC4)cc3c2)C1	enzyme activity	inhibitor			1 µM	inhibition	6%
CNc1cccc2cc(C(=O)Nc3ccc(C(=O)O)cc3)c(=O)[nH]c12	enzyme activity	inhibitor			10 µM	inhibition	16%
FC(F)c1nc2ccccc2n1-c1nc(N2CCOCC2)nc(N2CCOCC2)n1	enzyme activity	inhibitor			10 µM	remaining activity	99%
CCN(CC)c1ccc(C2=NNC(=O)CC2C)cc1[N+](=O)[O-] (centres unmarked)	enzyme activity	inhibitor			10 µM	remaining activity	93%
Cn1c(=O)n(-c2ccc(C(C)(C)C#N)cc2)c2c3cc(-c4cnc5ccccc5c4)ccc3ncc21	enzyme activity	inhibitor			10 µM	remaining activity	104%
Cc1sc(C(=O)NC2COC2)cc1-n1cc(NC(=O)Nc2c(F)cccc2Cl)cn1	enzyme activity	inhibitor			10 µM	remaining activity	88.4%
Cc1c(NC(=O)c2cc(C(N)=O)nc3cc(F)ccc23)c(C(F)(F)F)nn1Cc1ccc(C#N)cc1	cell-free assay		competition with immobilised ligand		1 µM	remaining binding	89%
COc1cc(Nc2cnc(C#N)c(O[C@H](C)CN(C)C)n2)ncc1-c1cnn(C)c1	enzyme activity	inhibitor	radiometric		1 µM	remaining activity	84%
O=C(N1CCS(=O)(=O)CC1)N1C[C@H](c2ccc(OC(F)(F)F)cc2)C[C@H](c2nc(C3CC3)no2)C1	cell-free assay		competition with immobilised ligand		1 µM	remaining binding	100%
Cc1ccc(Nc2nccc(N(C)c3ccc4c(C)n(C)nc4c3)n2)cc1S(N)(=O)=O	enzyme activity	inhibitor			10 µM	inhibition	99%
COc1cc(/C=C/C(=O)CC(=O)/C=C/c2ccc(O)c(OC)c2)ccc1O	enzyme activity	inhibitor			1 µM	activity vs control	85%
Cc1nc(Cc2cccc(C(F)(F)F)c2)sc1-c1ccc(C(N)=O)nc1	cell-free assay		competition with immobilised ligand		1 µM	remaining binding	100%
COc1cc2ncnc(Nc3ccc(Oc4ccccc4)cc3C)c2cc1OC	enzyme activity	inhibitor			1 µM	inhibition	8%

Compound	observed	action	technique	cells	tested at	measurement	result
CC(C)(C)c1nc2c(s1)c1nc(N)ncc1c1ccc(NS(=O)(=O)c3c(F)cccc3F)c(F)c12	enzyme activity	inhibitor	radiometric		1 µM	remaining activity	103%
CSc1nc(C)c(-c2ccnc(Nc3ccc(N4CCOCC4)cc3)c2)[nH]1	enzyme activity	inhibitor			10 µM	inhibition	40.6%
O=C(CSc1nc2nccnc2c(=O)n1CCc1ccccc1)Nc1nccs1	enzyme activity	inhibitor			10 µM	inhibition	1%
CCN(CC)CCNC(=O)c1c(C)[nH]c(/C=C2\C(=O)Nc3ccc(F)cc32)c1C	enzyme activity	inhibitor			1 µM	remaining activity	43%
CNc1cc(Oc2cc(C(=O)Nc3cc(N4CCN(C)CC4)cc(C(F)(F)F)c3)ccc2C)ncn1	target engagement in cells	inhibitor	chemoproteomics	Huh-7	1 µM	inhibition	-45.4%
CN(c1ccnc(CNc2nc(Nc3ccc4c(c3)CC(=O)N4)ncc2C(F)(F)F)n1)S(C)(=O)=O	cell-free assay		competition with immobilised ligand		1 µM	remaining binding	14%
O=Nc1c(-c2c(O)[nH]c3ccccc23)[nH]c2ccccc12	cell-free assay				0.5 µM	remaining signal	21.3%
CNC(=O)c1cc(Oc2ccc(NC(=O)Nc3ccc(Cl)c(C(F)(F)F)c3)cc2)ccn1	enzyme activity	inhibitor			10 µM	inhibition	86%
CS(=O)(=O)c1cc(C2(NC(=O)c3cncc4c3cnn4-c3ccc(F)cc3)CC2)ccn1	cell-free assay		competition with immobilised ligand		1 µM	remaining binding	89%
O=C1NC(=O)c2cc(Nc3ccc(F)cc3)c(Nc3ccc(F)cc3)cc21	cell-free assay				0.5 µM	remaining signal	92.7%
COc1cc(-c2cn(C3CCc4c(F)cccc4N(CC(F)(F)F)C3=O)nn2)ccc1-n1cnc(C)c1 (centres unmarked)	cell-free assay		competition with immobilised ligand		1 µM	remaining binding	100%
Cc1[nH]c(/C=C2\C(=O)Nc3ccc(F)cc32)c(C)c1C(=O)N[C@H]1CCN(C(=O)N(C)C)C1	enzyme activity	inhibitor			0.1 µM	remaining activity	82%
CS(=O)(=O)N1CCCC(NC(=O)[C@H](CCC2CCCCC2)NC(=O)c2ccc(CNC(=O)c3cnc4ccccn34)cc2)C1 (some centres unmarked)	cell-free assay		competition with immobilised ligand		0.1 µM	remaining binding	100%
CNC(=O)c1ccccc1Nc1cc(Nc2ccc(N3CCOCC3)cc2OC)ncc1C(F)(F)F	enzyme activity	inhibitor			1 µM	inhibition	> 50%
CC1=C(C#N)C(c2ccc3c(c2)c(NC(=O)c2ccccc2C)nn3C)C(C#N)=C(C)N1	cell-free assay		competition with immobilised ligand		1 µM	remaining binding	61%
COc1cc2nccc(Oc3ccc(NC(=O)c4c5n(n(-c6ccc(F)cc6)c4=O)CCCC5)cc3)c2cc1OC	enzyme activity	inhibitor			0.1 µM	inhibition	-3%
